Experiment [1] concerns the target Mcl-1 (Mcl-1ΔN170ΔC23) (Homo sapiens, UniProt Q07820). Description: Fluorescence polarization assay. Type of experiment: binding. A digest of the protocol: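 Human Mcl-1ΔN170ΔC23 was expressed His-SUMO-tagged in E. coli Rosetta BL21(DE3), Ni-purified, ULP1-cleaved, then SEC-purified. Protein was serially diluted in 20 mM Tris pH 8.0, 50 mM NaCl with FITC-labelled BH3 peptide (10 nM), shaken 1 min, and incubated 10 min at room temperature in the dark. Polarization (mP) was read in at least three replicates, and Kd was obtained by sigmoidal dose-response nonlinear regression.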

In experiment [2] the target is FITC-Bim BH3. Briefly: fluorescence polarisation.
Experiment [3] has as its target FITC-Bmf BH3. Description: fluorescence polarisation.
Experiment [4] has as its target Bcl-xLΔC25ΔLoop (human, UniProt Q07817-1 1-208, removes the unstructured loop between residues 46–82). Description: crystal structure.
The target in experiment [5] is T1, Bcl-2ΔC32ΔLoop (human, UniProt P10415;Q07817).
T1 chain: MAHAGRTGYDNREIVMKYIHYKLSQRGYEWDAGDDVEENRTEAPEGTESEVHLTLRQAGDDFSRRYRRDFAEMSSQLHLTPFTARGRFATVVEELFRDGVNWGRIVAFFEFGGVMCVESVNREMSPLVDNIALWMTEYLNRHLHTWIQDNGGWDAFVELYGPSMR
Description: crystal structure.

In experiment [6] the target is R146A Bcl-2 (human, UniProt P10415 1-207, R146A). Briefly: fluorescence polarisation.
Sequence of R146A Bcl-2 (P10415 1-207 R146A): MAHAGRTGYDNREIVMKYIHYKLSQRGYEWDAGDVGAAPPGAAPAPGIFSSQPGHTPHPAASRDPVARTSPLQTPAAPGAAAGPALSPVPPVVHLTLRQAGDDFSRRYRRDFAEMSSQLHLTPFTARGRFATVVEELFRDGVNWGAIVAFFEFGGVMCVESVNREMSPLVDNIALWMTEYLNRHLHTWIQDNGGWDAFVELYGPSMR
Experiment [7] concerns the target R139A Bcl-xL (human, UniProt Q07817-1 1-208, R139A). Description: fluorescence polarisation.
For experiment [8], the target named is Bcl-2ΔC32 (human, UniProt P10415 1-207). Description: fluorescence polarisation.
Experiment [9] has as its target Bcl-xLΔC25 (human, UniProt Q07817-1 1-208). Briefly: fluorescence polarisation.

The source of these data is publication PMC10407628 (Computational and Structural Biotechnology Journal, 2023).

Ends that are not written are not given here. Peptide text beside a SMILES is read from it. * marks the point of attachment. FITC = O=C1OC2(c3ccc(O)cc3Oc3cc(O)ccc32)c2ccc(NC(=S)*)cc21

Sequence of Mcl-1 (Mcl-1ΔN170ΔC23) (Q07820 171-327 limits assumed, stated change not applied): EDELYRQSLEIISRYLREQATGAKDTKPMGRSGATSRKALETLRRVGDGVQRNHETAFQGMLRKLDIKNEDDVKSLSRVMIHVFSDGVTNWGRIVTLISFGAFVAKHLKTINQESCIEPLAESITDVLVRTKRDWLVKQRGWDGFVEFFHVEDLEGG

In the case of `CC[C@H](C)[C@H](NC(=O)[C@H](CS)NC(=O)[C@H](CCC(N)=O)NC(=O)[C@H](CC(C)C)NC(=O)[C@H](CCCCN)NC(=O)[C@H](CCCNC(=N)N)NC(=O)[C@H](C)NC(=O)[C@@H](NC(=O)[C@H](CCC(N)=O)NC(=O)[C@@H](NC(=O)[C@H](CCC(=O)O)NC(=O)[C@H](C)NC(=O)[C@H](CCC(N)=O)NC(=O)[C@H](Cc1c[nH]cn1)NC(=S)Nc1ccc2c(c1)C(=O)OC21c2ccc(O)cc2Oc2cc(O)ccc21)C(C)C)[C@@H](C)CC)C(=O)N[C@@H](C)C(=O)N[C@@H](CC(=O)O)C(=O)N[C@@H](CCC(N)=O)C(=O)N[C@@H](Cc1ccccc1)C(=O)N[C@@H](Cc1c[nH]cn1)C(=O)N[C@@H](CCCNC(=N)N)C(=O)N[C@@H](CC(C)C)C(=O)N[C@@H](Cc1c[nH]cn1)C(=O)N[C@H](C(=O)N[C@@H](CCC(N)=O)C(=O)N[C@@H](CCC(N)=O)C(=O)O)C(C)C` [FITC-Bmf BH3] ({FITC}-HQAEVQIARKLQCIADQFHRLHVQQ-OH), binding in experiment [1] was put at a Kd of 185 nM.

Take “Mcl-1ΔN170ΔC23 (from UniProt Q07820 171-327) (domain or fragment)”: the results for the Kd in experiment [2] and in experiment [3] were 5.8 nM and 185 nM, respectively.

In experiment [3], “Mcl-1 with Ala-227 substituted by Asp (from UniProt Q07820 171-327) (domain or fragment)” displayed a Kd of 49 nM.

With HQAEVQIARKLQCIADQFHRLHVQQ [25-mer Bmf BH3 peptide], the binding result in experiment [4] is reported as “binds”.

Regarding EVQIARKLQCIADQFHRLHVQ [21-mer Bmf BH3 peptide], the binding result in experiment [5] was “binds”.

For {FITC}-HQAEVQIARKLQCIADQFHRLHVQQ [FITC-Bmf BH3], the Kd turned out to be 623 nM in experiment [6], 1240 nM in experiment [7], 5.2 ± 0.3 nM in [8] and 5.1 ± 0.4 nM in experiment [9].
